Measurements as given in ChEMBL document CHEMBL1177753, “Cytotoxic bisbenzylisoquinoline alkaloids from the roots of Cyclea racemosa” (J Nat Prod, 2010).
pIC50: −log10 of the molar value.

Experiments:
Type in all cases: functional, cell-based
[1] = tested on: Bel-7402; assay: Cytotoxicity against human Bel7402 cells after 3 days by MTT assay; conditions: Bel-7402, 72 h
How it was run: (§1)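 Human tumor cells grown in RPMI-1640 with 5% fetal bovine serum. Freshly trypsinized cells seeded at 5000 cells per well in 96-well plates. Compounds added from DMSO-diluted stock. After three days of culture, attached cells stained with MTT, bound dye solubilized, absorbance read at 540 nm. IC50 taken as the concentration giving 50% growth inhibition, averaged from triplicate determinations.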

[2] = tested on: HCT-8; assay: Cytotoxicity against human HCT8 cells after 3 days by MTT assay; conditions: HCT-8, 72 h; how it was run: as §1
[3] = tested on: A2780; assay: Cytotoxicity against human A2780 cells after 3 days by MTT assay; conditions: A2780, 72 h; how it was run: as §1

SMILES | pIC50 [1] | pIC50 [2] | pIC50 [3]
CC(=O)O[C@H]1C(=O)[C@@]2(C)[C@H]([C@H](OC(=O)c3ccccc3)[C@]3(O)C[C@H](OC(=O)[C@H](O)[C@@H](NC(=O)c4ccccc4)c4ccccc4)C(C)=C1C3(C)C)[C@]1(OC(C)=O)CO[C@@H]1C[C@@H]2O [PACLITAXEL] | 5.74 | 6.17 | 6.19
COc1cc2c3cc1Oc1cc(ccc1O)C[C@@H]1c4c(cc(OC)c5c4Oc4ccc(cc4CO5)C[C@H]3N(C)CC2)CCN1C [RACEMOSIDINE A] | 5.22 | 5.55 | 5.17
COc1cc2c3cc1Oc1cc(ccc1O)C[C@H]1c4c(cc(OC)c(OC)c4Oc4ccc(cc4)C[C@H]3N(C)CC2)CCN1C [RACEMOSIDINE B] | 5.34 | 5.01 | < 5.00
COc1ccc2cc1Oc1cc3c(cc1OC)CCN(C)[C@@H]3Cc1ccc(cc1)Oc1c(OC)c(O)cc3c1[C@H](C2)N(C)CC3 [RACEMOSIDINE C] | 5.12 | 5.22 | < 5.00
COc1cc2c3cc1Oc1c(O)c(OC)cc4ccnc(c14)Cc1ccc(cc1)Oc1cc(ccc1O)C[C@H]3N(C)CC2 [RACEMOSININE B] | < 5.00 | < 5.00 | < 5.00
COc1cc2c3cc1Oc1c(O)c(OC)cc4ccnc(c14)Cc1ccc(cc1)Oc1cc(ccc1O)C[C@H]3[N+](C)([O-])CC2 (stereo partly drawn) [RACEMOSININE C] | < 5.00 | < 5.00 | < 5.00
